Test results taken from PubChem BioAssay.
Calls of active or inactive are those of the source. Cut-off read from the data, not from the text of the source, unless noted: active = inhibition above about 30%; inactive = the rest.

What was measured:
[1] = reducers of endogenous Her2 protein level, primary screen, SKBR3 breast tumor cells, AlphaScreen, ATP viability (AID 461;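 active = Her2 level under about 52% in both replicate screens, with viability over 70% of control, limit read from the data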;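 for Her2 level: lower value means less Her2 protein in the cells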;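 for viability: percent of carrier control wells set as 100% viability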); conditions: 18-24 h, measured here: SKBR3 viability, ATP luminescence, at 10 µM
[2] = target: Receptor tyrosine-protein kinase erbB-2 (Homo sapiens) (UniProt P04626); experiment: as above; conditions: 18-24 h, at 10 µM, stronger effect = lower value
[3] = SK-BR-3 cell growth inhibitors, pilot screen, 24 h, human (AID 572;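 active = viability at or below 10% of carrier control in both of two separate runs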;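 note: compound exposure lasted between 18 and 24 h rather than exactly 24 h; 100% = carrier-treated control wells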); conditions: SK-BR-3 viability, CellTiter-Glo luminescence, at 10 µM, stronger effect = lower value
[4] = HUVEC growth inhibition – cell-based, human, primary screen (AID 575;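 active = viability at or below 30% in both replicate assays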;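 note: 100% = median of untreated cell wells with 0.1% DMSO on each plate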); conditions: HUVEC proliferation, CellTiter-Glo luminescence, 72 h; at 10 µM; stronger effect = lower value
Procedure, shortened: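 System: primary human umbilical vein endothelial cells; Quantity: 1250 endothelial cells in each well; Buffer or medium: supplemented EBM, 2% fetal bovine serum; Doses: one dose, 10 µM final, 0.1% DMSO; Incubation: 72 h compound incubation; Technique: ATP-based CellTiter-Glo luminescent read; Evaluation: percent of median DMSO-control luminescence; Controls: vehicle and MePR control wells.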

[5] = growth inhibitors of H69AR lung tumor, primary screen, human, duplicate replicates (AID 580;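 active = viability at or under a set limit in both replicates, limit being median viability minus 3 SD, cut at about 48% in these data, passing the limit was not always enough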;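 note: 100% = mean luminescence of untreated wells and 0% = no signal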); conditions: H69AR lung tumor cells viability, ATP luminescence, 72 h; at 10 µM; stronger effect = lower value
[6] = reversal of MRP1-mediated doxorubicin resistance, pilot screen, H69AR cells, doxorubicin co-treatment (AID 601;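 active = viability loss from added drug above about 55%, and viability with drug at most 40%, in both replicates, limit read from the data, passing the limit was not always enough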); conditions: CellTiter-Glo, 72 h, at 10 µM; for differential viability (reversal): stronger effect = higher value
[7] = 384-well plate pilot, post-Golgi transport modulator project, inhibition of yeast transport mutant growth (AID 636; in the data active = inhibition above about 31%); conditions: absorbance 615 nm, about 18 h, stronger effect = higher value
[8] = growth suppression of yeast trafficking mutant, preliminary HTS, modulators of trafficking downstream of Golgi apparatus project, 1536-format plate, OD 615 nm (AID 637); conditions: yeast transport mutant growth, absorbance 615 nm, 18 h; stronger effect = higher value
[9] = H69AR cells + 2 uM doxorubicin, measured here: viability with 2 uM doxorubicin, stronger effect = lower value
[10] = H69AR cells, compound alone cytotoxicity

Chain of Receptor tyrosine-protein kinase erbB-2 (Homo sapiens) (P04626 whole entry, looked up): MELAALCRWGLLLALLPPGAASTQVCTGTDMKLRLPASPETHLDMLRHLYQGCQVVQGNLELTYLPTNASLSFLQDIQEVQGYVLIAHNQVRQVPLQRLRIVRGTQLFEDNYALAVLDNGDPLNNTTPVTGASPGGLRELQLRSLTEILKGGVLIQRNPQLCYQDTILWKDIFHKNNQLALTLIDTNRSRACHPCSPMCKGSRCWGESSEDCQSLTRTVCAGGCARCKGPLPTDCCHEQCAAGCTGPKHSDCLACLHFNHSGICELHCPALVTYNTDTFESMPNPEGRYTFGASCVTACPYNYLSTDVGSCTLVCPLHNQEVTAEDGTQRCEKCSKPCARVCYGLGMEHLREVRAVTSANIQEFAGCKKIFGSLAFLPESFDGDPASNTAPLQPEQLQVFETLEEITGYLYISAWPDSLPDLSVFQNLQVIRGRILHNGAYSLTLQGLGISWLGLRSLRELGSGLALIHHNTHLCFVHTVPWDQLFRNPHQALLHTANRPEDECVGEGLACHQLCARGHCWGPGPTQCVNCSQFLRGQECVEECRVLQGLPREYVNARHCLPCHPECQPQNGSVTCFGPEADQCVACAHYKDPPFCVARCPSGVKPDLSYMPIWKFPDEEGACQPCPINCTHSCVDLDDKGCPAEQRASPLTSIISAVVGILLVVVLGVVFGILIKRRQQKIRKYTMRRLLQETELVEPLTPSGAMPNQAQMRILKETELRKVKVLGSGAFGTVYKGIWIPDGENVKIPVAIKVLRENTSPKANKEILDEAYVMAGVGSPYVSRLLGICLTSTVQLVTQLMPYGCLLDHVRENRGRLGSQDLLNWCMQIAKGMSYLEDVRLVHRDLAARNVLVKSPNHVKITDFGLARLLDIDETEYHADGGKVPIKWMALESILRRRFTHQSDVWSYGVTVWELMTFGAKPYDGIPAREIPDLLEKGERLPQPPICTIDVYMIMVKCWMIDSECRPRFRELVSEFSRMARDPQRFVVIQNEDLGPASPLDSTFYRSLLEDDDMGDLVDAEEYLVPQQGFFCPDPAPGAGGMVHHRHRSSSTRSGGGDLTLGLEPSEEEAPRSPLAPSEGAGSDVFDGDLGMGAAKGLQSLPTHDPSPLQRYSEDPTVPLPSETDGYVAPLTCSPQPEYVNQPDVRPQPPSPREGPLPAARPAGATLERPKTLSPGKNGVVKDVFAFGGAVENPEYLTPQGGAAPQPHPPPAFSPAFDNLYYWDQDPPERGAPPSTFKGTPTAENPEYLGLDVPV

Row | Compound | viability [1] [%] | Her2 level [2] | viability [3] | viability [4] | viability [5] | differential viability (reversal) ([6]; H69AR cells + 2 uM doxorubicin) | viability [6, 9] [%] | viability [6, 10] [%] | inhibition [7] | inhibition [8]
1 | Cc1cccc(OCCCC(=O)O)c1 | 101 | 102% (inactive) | 101% (inactive) | 93.5% (inactive) | 89.4% (inactive) | -4.09% (inactive) | 93.5 | 89.4 | -4.73% (inactive) | -6.83% (inactive)
2 | COc1cc(S(=O)(=O)N2CCOCC2)ccc1NC(=O)COC(=O)C12CC3CC(CC(C3)C1)C2 | 92 | 73.5% (inactive) | 92% (inactive) | 87.2% (inactive) | 85% (inactive) | -11.2% (inactive) | 96.2 | 85 | 0.38% (inactive) | -11.7% (inactive)
3 | COC(=O)CCc1c(C)c(C#N)c2nc3ccccc3n2c1N1CCCC1 | 100 | 84% (inactive) | 100% (inactive) | 98.1% (inactive) | 73.2% (inactive) | 45.5% (inactive) | 27.7 | 73.2 | -8.24% (inactive) | 8.67% (inactive)
4 | CC(C(=O)Nc1ccccc1-c1ccccc1)N1CCN(C(=O)c2ccco2)CC1 (stereo not given) | 91.5 | 95% (inactive) | 91.5% (inactive) | 96.2% (inactive) | 74.1% (inactive) | 8.3% (inactive) | 65.8 | 74.1 | -6.18% (inactive) | 0.32% (inactive)
5 | Cc1ccc(N2CC(C(=O)Nc3nnc(C)s3)CC2=O)cc1 (stereo not given) | 110 | 90% (inactive) | 110% (inactive) | 86.2% (inactive) | 106% (inactive) | 16.4% (inactive) | 89.9 | 106 | -4.67% (inactive) | 0.65% (inactive)
6 | CC1=C(C(=O)OCCOC(C)C)C(c2cc3c(cc2Br)OCO3)C2=C(CCCC2=O)N1 (stereo not given) | 102 | 111% (inactive) | 102% (inactive) | 86.2% (inactive) | 80.8% (inactive) | 1.89% (inactive) | 78.9 | 80.8 | -2.8% (inactive) | 6.07% (inactive)
7 | CCOC(=O)CSc1nnc(NC(=O)c2cccc(S(=O)(=O)N3CCCCC3)c2)s1 | 94 | 87.5% (inactive) | 94% (inactive) | 79.6% (inactive) | 101% (inactive) | 9.55% (inactive) | 91.2 | 101 | -3.03% (inactive) | -1.67% (inactive)
8 | CCOC(=O)c1ccc(N2C(=O)CC(N3CCN(C/C=C/c4ccccc4)CC3)C2=O)cc1 (stereo not given) | 84 | 91.5% (inactive) | 84% (inactive) | 91.4% (inactive) | 84.3% (inactive) | -1.62% (inactive) | 85.9 | 84.3 | -0.64% (inactive) | -2.5% (inactive)
9 | CC(C)(C)n1ncc2c(=O)n(CC(=O)NCc3ccco3)cnc21 | 91.5 | 94% (inactive) | 91.5% (inactive) | 111% (inactive) | 68.5% (inactive) | -12.3% (inactive) | 80.8 | 68.5 | -1.45% (inactive) | -10.5% (inactive)
10 | CC1CCN(Cc2ccc(-c3nn[nH]n3)cc2)CC1 | 116 | 86.5% (inactive) | 116% (inactive) | 99.6% (inactive) | 95% (inactive) | 0.33% (inactive) | 94.7 | 95 | 1.04% (inactive) | 30% (active)
11 | CN(Cc1nc(-c2ccncc2)no1)S(=O)(=O)c1ccccc1 | 99.5 | 79% (inactive) | 99.5% (inactive) | 96.3% (inactive) | 95.7% (inactive) | 7.03% (inactive) | 88.7 | 95.7 | -7.57% (inactive) | 0.79% (inactive)
12 | CC(C)OC(=O)c1cc(=O)[nH]c2ccccc12 | 128 | 79% (inactive) | 128% (inactive) | 95.7% (inactive) | 102% (inactive) | 21.9% (inactive) | 80.7 | 102 | -2.47% (inactive) | -2.22% (inactive)
13 | CCn1c(=O)cc(OCC(=O)Nc2cc(C)ccn2)c2ccccc21 | 80 | 77% (inactive) | 80% (inactive) | 73.9% (inactive) | 86.4% (inactive) | -3.33% (inactive) | 89.7 | 86.4 | -2.89% (inactive) | -0.55% (inactive)
14 | Cc1c(C(=O)O)sc2nc3n(c(=O)c12)CCC(C)CC3 (stereo not given) | 93 | 87% (inactive) | 93% (inactive) | 82.2% (inactive) | 88.2% (inactive) | 5.25% (inactive) | 83 | 88.2 | -0.53% (inactive) | 8.69% (inactive)
15 | Cc1cc(C)c(S(=O)(=O)Nc2cccnc2)c(C)c1 | 100 | 91% (inactive) | 100% (inactive) | 105% (inactive) | 97.8% (inactive) | 8.71% (inactive) | 89.1 | 97.8 | -4.93% (inactive) | -0.16% (inactive)
16 | CCOCCCNC(=O)c1c[nH]c2ccc(S(=O)(=O)Nc3cccc(OC)c3)cc2c1=O | 108 | 106% (inactive) | 108% (inactive) | 83.4% (inactive) | 99.9% (inactive) | 6.57% (inactive) | 93.3 | 99.9 | -5.66% (inactive) | -8.71% (inactive)

Row | Compound | viability [1] [%] | Her2 level [2] | viability [3] | viability [4] | viability [5] | differential viability (reversal) ([6]; H69AR cells + 2 uM doxorubicin) | viability [6, 9] [%] | viability [6, 10] [%] | inhibition [7] | inhibition [8]
17 | Cc1onc(-c2ccccc2)c1C(N)=O | 91 | 93.5% (inactive) | 91% (inactive) | 97.7% (inactive) | 100% (inactive) | 13.8% (inactive) | 86.7 | 100 | -1.32% (inactive) | -4.35% (inactive)
18 | Cc1n[nH]c(C)c1S(=O)(=O)N1CCCCCC1 | 98 | 80% (inactive) | 98% (inactive) | 105% (inactive) | 101% (inactive) | 0.14% (inactive) | 101 | 101 | -1.58% (inactive) | -3.17% (inactive)
19 | O=C(CSc1nnc(CNC(=O)c2cccs2)o1)Nc1cccc(C(F)(F)F)c1 | 83.5 | 98.5% (inactive) | 83.5% (inactive) | 82.7% (inactive) | 92.8% (inactive) | 1.86% (inactive) | 90.9 | 92.8 | -0.13% (inactive) | -7% (inactive)
20 | Cc1cccc(CCNC(=O)C2CCCN(S(=O)(=O)c3cnc[nH]3)C2)c1 (stereo not given) | 99.5 | 106% (inactive) | 99.5% (inactive) | 103% (inactive) | 89.4% (inactive) | 3.16% (inactive) | 86.2 | 89.4 | -4.93% (inactive) | -1.97% (inactive)
21 | Cc1[nH]c2ccccc2c(=O)c1CN(C)Cc1ccccc1 | 92.5 | 95% (inactive) | 92.5% (inactive) | 100% (inactive) | 91.8% (inactive) | 2.49% (inactive) | 89.3 | 91.8 | -4.21% (inactive) | -0.98% (inactive)
22 | CCOC(=O)N1CCN(C(=O)c2ccc3c(=O)n(CCc4ccccc4)c(=O)[nH]c3c2)CC1 | 98.5 | 108% (inactive) | 98.5% (inactive) | 77.1% (inactive) | 85.6% (inactive) | 30% (inactive) | 55.6 | 85.6 | -1.49% (inactive) | 14.8% (inactive)
23 | O=C(N1CCOCC1)N1CCC(NC(=O)C23CC4CC(CC(C4)C2)C3)CC1 | 90 | 88% (inactive) | 90% (inactive) | 99.6% (inactive) | 98.8% (inactive) | 8.44% (inactive) | 90.4 | 98.8 | -6% (inactive) | 4.84% (inactive)
24 | CCCCn1c(CN2CCN(c3cccc(Cl)c3)CC2)nc2c1c(=O)n(C)c(=O)n2C | 111 | 75% (inactive) | 111% (inactive) | 66.9% (inactive) | 74.7% (inactive) | 50.2% (inactive) | 24.5 | 74.7 | -4.74% (inactive) | 6.07% (inactive)
25 | Cn1c(=N)c(S(=O)(=O)c2ccc(Cl)cc2)cc2c(=O)n3ccccc3nc21 | 110 | 106% (inactive) | 110% (inactive) | 85.4% (inactive) | 83.1% (inactive) | -3.57% (inactive) | 86.7 | 83.1 | -1.95% (inactive) | -1.67% (inactive)
26 | Cc1ccc(-c2nn(C)c(=O)c3ccccc23)cc1S(=O)(=O)NCCN1CCOCC1 | 87 | 121% (inactive) | 87% (inactive) | 98.6% (inactive) | 93.3% (inactive) | 5.54% (inactive) | 87.8 | 93.3 | 6.8% (inactive) | -6.35% (inactive)
27 | COc1cccc(-n2c(SC3CCOC3=O)nc3ccccc3c2=O)c1 (stereo not given) | 94.5 | 99.5% (inactive) | 94.5% (inactive) | 88.2% (inactive) | 94.4% (inactive) | 10.5% (inactive) | 83.8 | 94.4 | -5.2% (inactive) | -6.03% (inactive)
28 | COc1cc(NC(=O)C2CC(c3cccc(OC)c3OC)=NO2)cc(OC)c1OC (stereo not given) | 83 | 99% (inactive) | 83% (inactive) | 54.9% (inactive) | 27.3% (active) | -41.8% (inactive) | 69.1 | 27.3 | 6.84% (inactive) | -4.18% (inactive)
29 | CCOC(=O)C(CCc1nnc(N)s1)C(=O)OCC | 87.5 | 89% (inactive) | 87.5% (inactive) | 110% (inactive) | 108% (inactive) | 12.8% (inactive) | 95.2 | 108 | -4.53% (inactive) | -0.48% (inactive)
30 | C[C@H](NC(=O)OC(C)(C)C)C(=O)NCC1CCC(C(=O)O)CC1 (stereo not given in full) | 101 | 97% (inactive) | 101% (inactive) | 103% (inactive) | 108% (inactive) | 11.7% (inactive) | 96.4 | 108 | -5.73% (inactive) | -1.29% (inactive)
31 | CCN(Cc1cc2cc(OC)ccc2[nH]c1=O)C(=O)Cc1ccc(OC)cc1 | 91 | 87.5% (inactive) | 91% (inactive) | 96.5% (inactive) | 88.2% (inactive) | 6.29% (inactive) | 81.9 | 88.2 | -0.66% (inactive) | -3.44% (inactive)
